Tests used:
[1] = biological target: T1, Histamine H3 receptor (Homo sapiens, UniProt Q9Y5N1); experiment: Displacement of [3H]N-alpha-methylhistamine from human histamine H3 receptor expressed in HEK cells by scintillation counting; assay type: cell-based, HEK293
Procedure, shortened: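 Membranes (P2 pellet) from rHu H3–HEK cells were incubated in 50 mM Tris–HCl, pH 7.4, with 1 nM [3H]N-α-methylhistamine (82 Ci/mmol). Compounds were tested at half-log steps over a five-log range. Nonspecific binding was defined with 10^-5 M thioperamide. Incubation ran 30 min at 30 °C, then mixtures were filtered on PEI-soaked GF/B filters, washed three times and counted. Ki was taken from nonlinear curve fits.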

[2] = biological target: Voltage-gated inwardly rectifying potassium channel KCNH2 (Homo sapiens, UniProt Q12809); experiment: Rubidium efflux through human ERG at 5 ug/mL pre-equilibrated for 30 mins by flame atomic absorbance spectroscopy
[3] = biological target: Cytochrome P450 3A4 (Homo sapiens, UniProt P08684); experiment: Inhibition of CYP3A4 in human liver microsomes up to 30 uM by microtiter plate assay; assay type: ADME, Microsome
[4] = biological target: T1, Histamine H3 receptor; experiment: Antagonist activity at human histamine H3 receptor expressed in HEK293 cells assessed as reversal of N-alpha-methylhistamine-induced inhibition of forskolin-stimulated cAMP formation; assay type: functional, cell-based
[5] = biological target: Histamine H3 receptor (Mus musculus, UniProt P58406); experiment: Binding affinity to mouse histamine H3 receptor
[6] = AUC (0 to 6 hrs) in rat at 10 mg/kg, po; assay type: ADME, organism-based; design: time < 6 hr, dose 10 mg/kg, route oral; conditions: plasma
Procedure, shortened: (§1)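 Oral dosing in rat at 10 mg/kg in methyl cellulose, n = 2, in a high-throughput PK assay. Plasma was sampled over 0–6 h time points to give AUC and Cmax.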

[7] = Cmax (0 to 6 hrs) in rat at 10 mg/kg, po; assay type: ADME, organism-based; design: dose 10 mg/kg, route oral; conditions: in vivo; procedure, shortened: as §1
[8] = biological target: Cytochrome P450 2D6 (Homo sapiens, UniProt P10635); experiment: Inhibition of CYP2D6 in human liver microsomes up to 30 uM by microtiter plate assay; assay type: ADME, Microsome
Chain of Cytochrome P450 2D6 (P10635 whole entry): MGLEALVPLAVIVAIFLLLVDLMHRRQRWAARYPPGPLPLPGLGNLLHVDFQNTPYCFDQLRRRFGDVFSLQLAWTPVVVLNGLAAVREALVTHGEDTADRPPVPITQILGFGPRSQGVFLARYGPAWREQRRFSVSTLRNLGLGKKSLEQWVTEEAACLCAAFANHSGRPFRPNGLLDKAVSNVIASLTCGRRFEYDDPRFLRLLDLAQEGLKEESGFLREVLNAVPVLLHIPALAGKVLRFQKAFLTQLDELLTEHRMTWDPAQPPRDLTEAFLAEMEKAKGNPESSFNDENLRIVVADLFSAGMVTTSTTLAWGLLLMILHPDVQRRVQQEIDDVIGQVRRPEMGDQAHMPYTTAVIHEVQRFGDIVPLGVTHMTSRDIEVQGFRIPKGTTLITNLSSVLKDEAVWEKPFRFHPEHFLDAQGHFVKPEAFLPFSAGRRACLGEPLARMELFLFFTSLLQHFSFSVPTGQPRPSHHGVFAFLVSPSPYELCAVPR

T1 sequence (Q9Y5N1 whole entry): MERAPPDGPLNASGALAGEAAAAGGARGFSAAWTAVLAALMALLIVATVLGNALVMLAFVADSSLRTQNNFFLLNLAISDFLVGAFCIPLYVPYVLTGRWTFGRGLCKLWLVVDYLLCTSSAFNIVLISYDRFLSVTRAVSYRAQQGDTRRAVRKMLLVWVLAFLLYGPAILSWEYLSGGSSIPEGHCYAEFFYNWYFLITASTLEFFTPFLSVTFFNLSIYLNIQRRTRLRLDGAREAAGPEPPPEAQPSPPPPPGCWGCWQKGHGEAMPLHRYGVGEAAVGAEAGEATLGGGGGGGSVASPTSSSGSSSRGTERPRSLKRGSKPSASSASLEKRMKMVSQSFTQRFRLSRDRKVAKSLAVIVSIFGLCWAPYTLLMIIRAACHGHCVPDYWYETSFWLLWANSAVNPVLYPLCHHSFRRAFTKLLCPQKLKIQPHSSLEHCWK
Chain of Voltage-gated inwardly rectifying potassium channel KCNH2 (Q12809 whole entry): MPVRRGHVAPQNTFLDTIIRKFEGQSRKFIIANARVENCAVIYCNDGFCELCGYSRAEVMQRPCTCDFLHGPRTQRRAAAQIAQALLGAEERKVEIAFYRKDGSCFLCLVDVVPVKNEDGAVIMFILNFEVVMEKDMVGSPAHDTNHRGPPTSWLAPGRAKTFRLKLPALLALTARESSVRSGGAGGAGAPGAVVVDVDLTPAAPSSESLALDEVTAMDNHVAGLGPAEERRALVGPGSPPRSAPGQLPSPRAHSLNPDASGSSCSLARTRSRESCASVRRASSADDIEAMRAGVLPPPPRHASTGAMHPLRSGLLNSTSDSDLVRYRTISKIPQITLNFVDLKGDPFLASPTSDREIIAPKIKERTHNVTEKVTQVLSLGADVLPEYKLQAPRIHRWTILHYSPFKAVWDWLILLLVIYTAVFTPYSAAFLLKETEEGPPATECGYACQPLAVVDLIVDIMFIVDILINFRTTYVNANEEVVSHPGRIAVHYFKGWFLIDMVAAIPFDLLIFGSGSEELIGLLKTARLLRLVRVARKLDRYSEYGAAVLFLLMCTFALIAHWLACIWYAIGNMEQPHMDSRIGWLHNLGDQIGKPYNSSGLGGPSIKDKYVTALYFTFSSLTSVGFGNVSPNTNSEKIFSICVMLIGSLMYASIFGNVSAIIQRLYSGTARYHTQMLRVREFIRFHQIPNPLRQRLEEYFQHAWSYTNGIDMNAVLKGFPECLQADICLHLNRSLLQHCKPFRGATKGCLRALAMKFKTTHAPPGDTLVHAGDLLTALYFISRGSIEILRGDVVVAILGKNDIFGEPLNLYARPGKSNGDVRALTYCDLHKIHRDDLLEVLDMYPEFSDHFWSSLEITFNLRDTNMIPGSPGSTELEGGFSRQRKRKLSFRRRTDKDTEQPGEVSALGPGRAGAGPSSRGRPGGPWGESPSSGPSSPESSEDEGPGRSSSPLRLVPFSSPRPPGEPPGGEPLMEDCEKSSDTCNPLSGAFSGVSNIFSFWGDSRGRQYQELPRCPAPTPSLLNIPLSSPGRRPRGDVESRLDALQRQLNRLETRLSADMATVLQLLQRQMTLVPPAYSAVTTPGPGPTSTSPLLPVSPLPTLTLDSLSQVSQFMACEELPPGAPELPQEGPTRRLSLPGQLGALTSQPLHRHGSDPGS
Chain of Cytochrome P450 3A4 (P08684 whole entry): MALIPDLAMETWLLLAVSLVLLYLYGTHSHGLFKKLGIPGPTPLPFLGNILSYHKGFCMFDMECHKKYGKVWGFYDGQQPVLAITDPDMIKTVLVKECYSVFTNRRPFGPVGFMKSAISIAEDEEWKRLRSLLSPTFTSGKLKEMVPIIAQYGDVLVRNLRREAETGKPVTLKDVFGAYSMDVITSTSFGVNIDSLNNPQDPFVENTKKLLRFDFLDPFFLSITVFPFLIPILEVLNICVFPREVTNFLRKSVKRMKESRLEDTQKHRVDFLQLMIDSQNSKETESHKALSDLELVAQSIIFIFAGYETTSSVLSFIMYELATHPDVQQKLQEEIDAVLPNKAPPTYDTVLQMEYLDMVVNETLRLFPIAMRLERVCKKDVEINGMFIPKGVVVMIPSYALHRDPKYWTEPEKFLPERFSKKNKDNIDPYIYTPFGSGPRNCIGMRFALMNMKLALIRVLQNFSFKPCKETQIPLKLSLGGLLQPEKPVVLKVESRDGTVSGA
Chain of Histamine H3 receptor (Mus musculus, UniProt P58406) (P58406 whole entry): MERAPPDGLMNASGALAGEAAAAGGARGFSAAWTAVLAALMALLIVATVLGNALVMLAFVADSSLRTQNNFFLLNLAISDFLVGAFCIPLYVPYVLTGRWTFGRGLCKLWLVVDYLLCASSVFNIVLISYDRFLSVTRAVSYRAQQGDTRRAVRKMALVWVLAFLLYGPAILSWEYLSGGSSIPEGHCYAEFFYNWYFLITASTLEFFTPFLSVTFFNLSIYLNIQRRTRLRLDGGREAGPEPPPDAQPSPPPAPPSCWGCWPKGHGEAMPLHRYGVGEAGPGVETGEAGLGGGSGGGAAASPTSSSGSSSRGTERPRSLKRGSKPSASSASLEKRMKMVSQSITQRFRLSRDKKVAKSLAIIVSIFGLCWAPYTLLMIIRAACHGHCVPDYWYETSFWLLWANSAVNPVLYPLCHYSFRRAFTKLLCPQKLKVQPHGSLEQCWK

SMILES	Ki [1] [nM]	also measured
NC(=O)C1CCN(CCCOc2ccc(-n3c(-c4ccccn4)nc4cc(F)ccc43)cc2)CC1	20	–
CNCCCOc1ccc(-n2c(-c3ccccn3)nc3cc(F)ccc32)cc1	101	–
CCOc1nc2cc(F)ccc2n1-c1ccc(OCCCN2CCCCC2)cc1	15	–
COC(=O)C1CCN(CCCOc2ccc(-n3c(-c4ccccn4)nc4cc(F)ccc43)cc2)CC1	16	Rb efflux [2]: 49%
O=c1[nH]c2cc(F)ccc2n1-c1ccc(OCCCN2CCCCC2)cc1	8.7	–
NC(=O)C1CCCN(CCCOc2ccc(-n3c(-c4ccccn4)nc4cc(F)ccc43)cc2)C1 (stereo not drawn)	11	–
Fc1ccc2c(c1)[nH]c(=S)n2-c1ccc(OCCCN2CCCCC2)cc1	8	–
CC1CC(C)CN(CCCOc2ccc(-n3c(-c4ccccn4)nc4cc(F)ccc43)cc2)C1 (stereo not drawn)	11	–
OC1CCN(CCCOc2ccc(-n3c(-c4ccccn4)nc4cc(F)ccc43)cc2)CC1	1.8	Rb efflux [2]: 16%
Fc1ccc2c(c1)nc(-c1ccccn1)n2-c1ccc(OCCCN2CCCC2)cc1	1.2	–
Fc1ccc2c(c1)nc(-c1ccccn1)n2-c1ccc(OCCCN2Cc3cccc4cccc(c34)C2)cc1	713	–
CN1CCCN(CCCOc2ccc(-n3c(-c4ccccn4)nc4cc(F)ccc43)cc2)CC1	3.6	–

More lines, in order of falling Ki [1], values ahead:

Ki [1] [nM]	SMILES	also measured
107	Fc1ccc2c(c1)nc(-c1ccccn1)n2-c1ccc(OCCCN2CCc3ccccc3C2)cc1	Rb efflux [2]: 94%
20	Fc1ccc2c(c1)nc(-c1ccccn1)n2-c1ccc(OCCCN2CCSC2)cc1	Rb efflux [2]: 42%
13	CN1CCN(CCCOc2ccc(-n3c(-c4ccccn4)nc4cc(F)ccc43)cc2)CC1	–
5.3	Fc1ccc2c(c1)nc(-c1ccccn1)n2-c1ccc(OCCCN2CCCCCC2)cc1	–
5.1	C[C@@H]1CC[C@@H](C)N1CCCOc1ccc(-n2c(-c3ccccn3)nc3cc(F)ccc32)cc1	–
3.4	Fc1ccc2c(c1)nc(-c1ccccn1)n2-c1ccc(OCCCN2CCOCC2)cc1	Rb efflux [2]: 62%
2.6	CCSc1nc2cc(F)ccc2n1-c1ccc(OCCCN2CCCCC2)cc1	–
2	Fc1ccc2c(c1)nc(-c1ccccn1)n2-c1ccc(OCCCN2CCC(Cc3ccccc3)CC2)cc1	–
1.2	Fc1ccc2c(c1)nc(-c1ccccn1)n2-c1ccc(OCCCN2CCCCC2)cc1	Activity [3]: Not Active; Ki [4]: 0.1 nM; Rb efflux [2]: 70%; Ki [5]: 1.8 nM; AUC(0-t) at 6 h [6]: 2030 ng·h/mL; Cmax [7]: 393 ng/mL; Activity [8]: Not Active

From ChEMBL document CHEMBL1141692, “Benzimidazole-substituted (3-phenoxypropyl)amines as histamine H3 receptor ligands” (Bioorg Med Chem Lett, 2008)
